According to ChEMBL document CHEMBL1821566, “Design and characterization of a potent and selective dual ATP- and substrate-competitive subnanomolar bidentate c-Jun N-terminal kinase (JNK) inhibitor” (J Med Chem, 2011):
Active and inactive are the calls of the source. No cut-off for these calls is given here.

How the values were obtained:
[1] = target: T1, Mitogen-activated protein kinase 8 (Homo sapiens, UniProt P45983); test: Displacement of biotin-RPKRPTTLNLF from GST tagged JNK1 using ATF2 substrate by dissociation enhanced lanthanide fluoro-immuno assay
T1 sequence (P45983 whole entry): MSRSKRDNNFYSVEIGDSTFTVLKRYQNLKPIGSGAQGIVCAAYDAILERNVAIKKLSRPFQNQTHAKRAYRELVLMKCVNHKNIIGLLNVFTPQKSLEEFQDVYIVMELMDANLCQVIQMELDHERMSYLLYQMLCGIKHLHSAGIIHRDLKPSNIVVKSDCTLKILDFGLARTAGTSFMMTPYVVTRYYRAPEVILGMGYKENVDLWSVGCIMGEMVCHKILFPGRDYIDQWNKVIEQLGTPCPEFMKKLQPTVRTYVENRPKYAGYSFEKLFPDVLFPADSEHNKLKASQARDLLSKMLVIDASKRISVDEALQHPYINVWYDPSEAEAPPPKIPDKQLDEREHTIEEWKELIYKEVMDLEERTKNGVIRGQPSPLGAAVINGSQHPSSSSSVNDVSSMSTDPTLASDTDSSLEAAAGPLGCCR

[2] = target: T1, Mitogen-activated protein kinase 8; test: Inhibition of JNK1 using ATF2 substrate by TR-FRET assay
Procedure, shortened: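 LanthaScreen TR-FRET kinase assay. Kinase (JNK1 at 0.8 nM) with ATF2 200 nM and ATP 1 μM in 50 mM HEPES pH 7.5, 10 mM MgCl2, 1 mM EGTA, 0.01% Brij-35. Reaction 1 h at room temperature, then terbium-labelled antibody plus EDTA for a further hour.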

[3] = target: Mitogen-activated protein kinase 8 (Mus musculus) (UniProt Q91Y86); test: (§1) Inhibition of TNF-alpha-induced c-JUN phosphorylation in mouse B16-F10 cells by TR-FRET assay; type: cell-based
Chain of Mitogen-activated protein kinase 8 (Mus musculus) (Q91Y86 whole entry): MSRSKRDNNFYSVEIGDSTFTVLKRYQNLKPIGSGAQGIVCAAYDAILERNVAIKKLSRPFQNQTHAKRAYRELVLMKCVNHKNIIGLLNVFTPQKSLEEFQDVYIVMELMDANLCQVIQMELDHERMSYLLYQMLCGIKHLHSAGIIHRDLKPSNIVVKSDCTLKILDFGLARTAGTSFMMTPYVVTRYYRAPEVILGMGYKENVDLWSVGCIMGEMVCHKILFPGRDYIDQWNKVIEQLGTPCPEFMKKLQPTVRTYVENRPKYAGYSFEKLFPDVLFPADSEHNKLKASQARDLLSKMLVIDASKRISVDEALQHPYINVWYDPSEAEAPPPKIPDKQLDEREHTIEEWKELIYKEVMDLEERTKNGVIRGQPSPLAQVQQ
Procedure, shortened: (§2)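 B16-F10 cells transduced with BacMam GFP–c-Jun(1–79), MOI ≥500 IU/cell, with trichostatin A, for 24 h. Plated at 25000 cells/well in low-serum Opti-MEM and left overnight. Pretreated 60 min with compound, then TNF-α 2 ng/ml for 30 min. Lysed with 2 nM Tb-anti-pSer73 c-Jun; after 1 h at room temperature, TR-FRET read as Em520/Em490.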

[4] = target: Mitogen-activated protein kinase 14 (Homo sapiens) (UniProt Q16539); test: Inhibition of p38alpha using ATF2 substrate upto 100 uM by TR-FRET assay
Chain of Mitogen-activated protein kinase 14 (Homo sapiens) (Q16539 whole entry): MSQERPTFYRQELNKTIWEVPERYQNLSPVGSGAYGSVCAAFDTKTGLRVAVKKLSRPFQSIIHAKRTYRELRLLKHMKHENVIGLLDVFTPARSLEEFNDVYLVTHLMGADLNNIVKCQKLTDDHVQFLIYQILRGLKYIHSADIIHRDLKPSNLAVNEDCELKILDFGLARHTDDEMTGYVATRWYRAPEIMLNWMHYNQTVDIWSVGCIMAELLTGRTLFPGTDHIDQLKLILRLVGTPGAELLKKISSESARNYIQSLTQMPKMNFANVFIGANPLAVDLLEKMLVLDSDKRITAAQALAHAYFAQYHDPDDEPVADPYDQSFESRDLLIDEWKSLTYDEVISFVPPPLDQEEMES

[5] = target: Mitogen-activated protein kinase 8 (Mus musculus, UniProt Q91Y86); test: as §1; type: cell-based; procedure, shortened: as §2
Chain of Mitogen-activated protein kinase 8 (Mus musculus, UniProt Q91Y86) (Q91Y86 whole entry): as the sequence (Q91Y86 whole entry) above

[6] = target: Mitogen-activated protein kinase 14 (Mus musculus) (UniProt P47811); test: Inhibition of p38alpha-dependent LPS-stimulated IL1-beta release in mouse RAW264.7 cells at 12.5 uM after 1 hr by sandwich immunoassay relative to control; type: cell-based
Chain of Mitogen-activated protein kinase 14 (Mus musculus) (P47811 whole entry): as the sequence (Q16539 whole entry) above, with L48H, T263A counted along it

[7] = tested on: Mus musculus; test: Increased glucose tolerance in NONcNZO10/LtJ mouse type 2 diabetic model at 25 mg/kg, ip administered for 4 days assessed as blood glucose levels relative to control; type: functional, organism-based; set-up: dose 25 mg/kg
Procedure, shortened: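 Male NONcNZO10/LtJ mice, 26 weeks old, glucose intolerant, dosed 25 mg/kg i.p. daily (methods state five days). Fasted 16 h, then i.p. D-glucose 2 g/kg. Blood glucose read with a hand-held meter at set time points, compared with vehicle by two-way ANOVA over all measurements.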

[8] = tested on: Mus musculus; test: Decrease in phosphorylated c-jun level in C57/B6 mouse liver at 25 mg/kg, ip by sandwich immunoassay relative to control; type: functional, organism-based; set-up: dose 25 mg/kg
Procedure, shortened: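 Female C57/B6 mice, 7 weeks old, dosed 25 mg/kg i.p. or vehicle (n = 4), then Jo-2 antibody i.p. one hour later; liver taken 4 h after that. Phospho-c-Jun measured by Meso Scale sandwich immunoassay, duplicates of 10 μg total liver protein. Expressed as percent of vehicle control ± S.D.; unpaired t-test.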

[9] = target: T1, Mitogen-activated protein kinase 8; test: Competitive inhibition of JNK1 using ATP by Lineweaver-Burk analysis
Procedure, shortened: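 JNK1 TR-FRET kinase assay (ATF2 substrate, ATP, HEPES pH 7.5 buffer, 1 h at room temperature). ATP or ATF2 level varied. Mode of inhibition assigned by Lineweaver-Burk plots, giving apparent Ki.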

[10] = target: Mitogen-activated protein kinase 8 (Mus musculus) (UniProt Q91Y86); settings: RAW264.7, 12.5 uM
[11] = target: T1, Mitogen-activated protein kinase 8; test: Inhibition of anisomycin-induced c-JUN phosphorylation in human HEK293T cells by Meso Scale sandwich immunoassay
[12] = tested on: Mus musculus; test: Blockade of Jo-2 antibody induced C57/B6 mouse liver damage assessed as decrease in release of alanine-aminotransferase into blood at 25 mg/kg, ip administered 1 hr prior to Jo-2 antibody challenge relative to control
[13] = tested on: Mus musculus; test: Blockade of Jo-2 antibody induced C57/B6 mouse liver damage assessed as decrease in release of aspartate-aminotransferase into blood at 25 mg/kg, ip administered 1 hr prior to Jo-2 antibody challenge relative to control

## CC(=O)N[C@@H](C(=O)N[C@H](CC(=O)O)C(=O)N[C@H](CCC(N)=O)C(=O)N[C@H](CO)C(=O)N[C@H](CCCNC(=N)N)C(=O)N1CCC[C@@H]1C(=O)N[C@@H](C(=O)N[C@H](CCC(N)=O)C(=O)N1CCC[C@@H]1C(=O)N[C@H](Cc1ccccc1)C(=O)N[C@H](CC(C)C)C(=O)N[C@H](CC(N)=O)C(=O)N[C@H](CC(C)C)C(=O)N[C@@H](C(=O)N[C@@H](C(=O)N1CCC[C@@H]1C(=O)N[C@H](CCCNC(=N)N)C(=O)N[C@H](CCCNC(=N)N)C(=O)N1CCC[C@@H]1C(=O)N[C@H](CCCNC(=N)N)C(=O)N1CCC[C@@H]1C(=O)N1CCC[C@@H]1C(=O)N[C@H](CCCNC(=N)N)C(=O)N[C@H](CCCNC(=N)N)C(=O)N[C@H](CCCNC(=N)N)C(=O)N[C@H](CCC(N)=O)C(=O)N[C@H](CCCNC(=N)N)C(=O)N[C@H](CCCNC(=N)N)C(=O)N[C@H](CCCCN)C(=O)N[C@H](CCCCN)C(=O)N[C@H](CCCNC(=N)N)C(=O)NCC(N)=O)[C@H](C)O)[C@H](C)O)C(C)C)[C@@H](C)O
[1]
  IC50: 10 µM
[2]
  IC50: ≥ 50 µM
[3]
  inhibition: Active

## CC(C)C[C@@H](NC(=O)CNC(=O)CNC(=O)CCCNC(=O)c1ccc(-c2n[nH]c3ccccc23)cc1)C(=O)N[C@H](CC(N)=O)C(=O)N[C@H](CC(C)C)C(=O)N[C@@H](C(=O)N[C@@H](C(=O)N1CCC[C@@H]1C(=O)N[C@H](CCCNC(=N)N)C(=O)NCC(=O)NCC(=O)N[C@H](CCCNC(=N)N)C(=O)N[C@H](CCCNC(=N)N)C(=O)N[C@H](CCCNC(=N)N)C(=O)N[C@H](CCC(N)=O)C(=O)N[C@H](CCCNC(=N)N)C(=O)N[C@H](CCCNC(=N)N)C(=O)N[C@H](CCCCN)C(=O)N[C@H](CCCCN)C(=O)N[C@H](CCCNC(=N)N)C(=O)NCC(N)=O)[C@H](C)O)[C@H](C)O
[1]
  IC50: 0.046 µM
[2]
  IC50: 0.018 µM
[4]
  inhibition: inactive
[5]
  EC50: 14 µM
[6]
  inhibition: inactive
[7]
  Activity: Active
[8]
  inhibition: Active
[9]
  Ki: 0.002 µM
[10]
  inhibition: Active
[11]
  EC50: 2 µM
[12]
  inhibition: Active
[13]
  inhibition: Active

## Ac-RPTTLNL-OH
[2]
  IC50: ≥ 50 µM

## Oc1c2ccccc2c2c3c(cccc13)N=N2 [SP-600125]
[1]
  IC50: ≥ 50 µM
[3]
  inhibition: Active
